Measured values pooled from the literature.
Each line is one published result; the experiments were not run side by side.

SMILES	method	matrix	time	pH	temperature	notes	solubility
COc1ccc2cc3n(c(=O)c2c1OC)CCc1cc2c(cc1-3)OCO2		water	24 h		25 °C		< 0.05 µg/mL
CC(=Nc1ccc(N=Cc2cnccn2)cc1)N(C)C	shake flask	PBS	24 h	pH 7.4	25 °C		~20 µg/mL
Oc1ccccc1/C=N/c1c(-c2ccccc2)nc2ccc(Cl)cn12		aqueous buffer		pH 7			125 µg/mL
Cn1cnc2ccc(Nc3c(F)ccc(NS(=O)(=O)N4CC(F)C4)c3Cl)c(Cl)c2c1=O		aqueous buffer		pH 2.05			2 µg/mL
CC(=O)C(C)n1c(CN2CCN(c3cccc(Cl)c3)CC2)nc2c1c(=O)n(C)c(=O)n2C (stereo not drawn)		PBS					> 20 µM
Cc1ccc(Cn2cc(C(=O)NN)c(=O)c3cc(Oc4ccccc4)ccc32)cc1	shake flask	PBS	24 h	pH 6.5	25 °C		< 5 µM
C/C(=N/c1ccc(/N=C/c2ccc(/C=N/c3ccc(/N=C(/C)N(C)C)cc3)cc2)cc1)N(C)C	shake flask	PBS		pH 7.4	25 °C		0.38 µg/mL
CCCc1cc(C(=O)OC)c(NC(=O)C2CCN(C(C)=O)CC2)s1		PBS					> 20 µM
Cc1c(C(=O)O)ccc2c3n(nc12)[C@@H]1[C@H](C3)N(CC2CC2)[C@@]2(C(=O)Nc3cc(Cl)ccc32)[C@H]1c1cccc(Cl)c1F		aqueous buffer		pH 6.8			< 1 µg/mL
N=C(N)NCCC[C@H](NC(=O)[C@@H](NC(=O)[C@H](Cc1cscn1)NC(=O)CCc1ccccc1)C1CCCCC1)C(=O)c1nc2ccccc2s1		PBS	90 min	pH 7.4			> 10 µM
O=[N+]([O-])c1ccc(/C=N/c2c(-c3ccccc3)nc3ccc(Cl)cn23)cc1		aqueous buffer		pH 7			25 µg/mL
Cn1cncc1[C@@](N)(c1ccc(Cl)cc1)c1ccc2c(c1)c(-c1cccc(Cl)c1)cc(=O)n2C		simulated gastric fluid		pH 1.02	25 °C	acidic	> 3750 µg/mL
